Laboratory results reported in ChEMBL document CHEMBL3994589, “Total Synthesis and in Vitro Anti-Tumor-Promoting Activities of Racemic Acetophenone Monomers from Acronychia trifoliolata” (J Nat Prod, 2016).

Tests used:
[1] = Inhibition of TPA-induced EBV-early antigen activation in human Raji cells after 48 hrs by indirect immunofluorescence method; format: cell-based, human gammaherpesvirus 4
Procedure, shortened: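 EBV-EA activation induced in Raji cells by 32 pmol/mL TPA, with compounds tested over molar ratios relative to TPA. IC50 is the compound concentration inhibiting 50% of the positive control activated with 32 nM TPA.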

human gammaherpesvirus 4 [2] = test: Inhibition of TPA-induced EBV-early antigen activation in human Raji cells assessed as reduction in EBV-EA positive cells at 100 molar ratio per TPA after 48 hrs by indirect immunofluorescence method relative to TPA; values are per cent of control
human gammaherpesvirus 4 [3] = test: Inhibition of TPA-induced EBV-early antigen activation in human Raji cells assessed as reduction in EBV-EA positive cells at 500 molar ratio per TPA after 48 hrs by indirect immunofluorescence method relative to TPA; values are per cent of control
human gammaherpesvirus 4 [4] = test: Inhibition of TPA-induced EBV-early antigen activation in human Raji cells assessed as reduction in EBV-EA positive cells at 1000 molar ratio per TPA after 48 hrs by indirect immunofluorescence method relative to TPA; values are per cent of control
human gammaherpesvirus 4 [5] = test: Inhibition of TPA-induced EBV-early antigen activation in human Raji cells assessed as reduction in EBV-EA positive cells at 10 molar ratio per TPA after 48 hrs by indirect immunofluorescence method relative to TPA; values are per cent of control
[6] = Cytotoxicity against human Raji cells assessed as cell viability at 1000 molar ratio per TPA after 48 hrs by trypan blue staining based method; settings: read-out: Activity
Procedure, shortened: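 Raji cells exposed to test compounds at 1000 mol ratio to TPA (TPA 32 pmol/mL) in the EBV-EA activation assay; viability of treated cells scored by trypan blue staining and reported as percentage.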

| SMILES | IC50 [1] [µM] | level, % of control (human gammaherpesvirus 4 [2]) [%] | level, % of control (human gammaherpesvirus 4 [3]) [%] | level, % of control (human gammaherpesvirus 4 [4]) [%] | level, % of control (human gammaherpesvirus 4 [5]) [%] | viability at 48 h, 1000 molar ratio per TPA [6] [%] |
| --- | --- | --- | --- | --- | --- | --- |
| COc1c(CC=C(C)C)c2c(c(OC(C)=O)c1C(C)=O)CC(C(C)(C)O)O2 (stereo not given) | 15 | 71 | 43.8 | 7 | 100 | 60 |
| COc1c2c(c(CC=C(C)C)c(OC(C)=O)c1C(C)=O)OC(C(C)(C)O)C2 (stereo not given) | 9.6 | 78.6 | 33.9 | 5.3 | 97.8 | 60 |
| COc1c(CCC(C)C)c2c(c(O)c1C(C)=O)CC(O)C(C)(C)O2 (stereo not given) | 8.1 | 78.8 | 36.6 | 0 | 97.8 | 60 |
| COc1c2c(c(CC=C(C)C)c(O)c1C(C)=O)OC(C(C)(C)O)C2 (racemic) | 7.7 | 74.3 | 30.6 | 0 | 93.3 | 60 |
| COc1c(CC=C(C)C)c(O)c2c(c1C(C)=O)OC(C)(C)C(O)C2 (racemic) | 8.4 | 68.2 | 27.1 | 1.5 | 96.6 | 60 |
| COc1c2c(c(CC=C(C)C)c(O)c1C(C)=O)OC(C)(C)C(O)C2 (racemic) | 7.3 | 65.5 | 26.5 | 0 | 92.4 | 60 |
| COc1c2c(c(CCC(C)C)c(O)c1C(C)=O)OC(C)(C)C(O)C2 (racemic) | 9.3 | 76 | 31.5 | 4.9 | 97.7 | 60 |
| COc1c2c(cc(O)c1C(C)=O)OC(O)C2 (racemic) | 15.7 | 77.9 | 53.3 | 10.8 | 100 | 60 |
| COc1c(CC=C(C)C)c2c(c(O)c1C(C)=O)CC(O)C(C)(C)O2 (racemic) | 8.9 | 72.5 | 29.1 | 3 | 96.9 | 60 |
| COc1c(CC=C(C)C)c2c(c(O)c1C(C)=O)CC(C(C)(C)O)O2 (racemic) | 8 | 75.5 | 32 | 0 | 94.9 | 60 |
| COc1cc(/C=C/C(=O)CC(=O)/C=C/c2ccc(O)c(OC)c2)ccc1O [CURCUMIN] | 12.1 | 80.1 | 21.1 | 0 | 100 | – |
